For one experiment, the target named is T1, Aurora kinase A (Homo sapiens, UniProt O14965).
T1 sequence (O14965 whole entry): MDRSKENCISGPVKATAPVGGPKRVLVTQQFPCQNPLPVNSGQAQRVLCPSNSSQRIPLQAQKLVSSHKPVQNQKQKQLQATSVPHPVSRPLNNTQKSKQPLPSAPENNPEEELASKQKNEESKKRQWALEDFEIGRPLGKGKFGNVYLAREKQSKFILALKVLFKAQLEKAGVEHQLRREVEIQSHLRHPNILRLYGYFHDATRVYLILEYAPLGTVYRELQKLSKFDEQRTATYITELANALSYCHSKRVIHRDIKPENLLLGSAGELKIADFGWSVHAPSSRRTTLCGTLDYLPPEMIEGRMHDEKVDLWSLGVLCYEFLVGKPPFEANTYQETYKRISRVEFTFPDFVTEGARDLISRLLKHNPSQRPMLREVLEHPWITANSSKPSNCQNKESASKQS
Kind of experiment: Inhibition of Aurora-A by microplate scintillation counting. The method in brief:
(§1)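 Substrates: tetra(LRRWSLG) for Aurora A/B; poly(Ala,Glu,Lys,Tyr)6:2:5:1 for PDGFRβ; poly(Glu,Tyr)4:1 for TIE2 and VEGFR2. Stopped with 2% H3PO4.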

The next experiment concerns the target Aurora kinase B (Homo sapiens, UniProt Q96GD4). In words: Inhibition of Aurora-B by microplate scintillation counting. An outline of the steps: as §1
Experiment [1] deals with T2, Epidermal growth factor receptor (Homo sapiens, UniProt P00533). In words: Inhibition of wild type EGF-R by microplate scintillation counting.
The target in experiment [2] is Vascular endothelial growth factor receptor 2 (Homo sapiens, UniProt P35968). In words: Inhibition of VEGFR2 by microplate scintillation counting.
In experiment [3] the target is T3, Angiopoietin-1 receptor (Homo sapiens, UniProt Q02763). In words: Inhibition of TIE2 by microplate scintillation counting.
In experiment [4] the target is Receptor tyrosine-protein kinase erbB-2 (Homo sapiens, UniProt P04626). In words: Inhibition of ERBB2 by microplate scintillation counting. An outline of the steps:
(§2)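 Radiometric FlashPlate assay using recombinant kinase (10–200 ng/well) with poly(Glu,Tyr)4:1 substrate. Buffer: 60 mM HEPES-NaOH pH 7.5, 3 mM MgCl2, 3 mM MnCl2, 3 µM orthovanadate, 1.2 mM DTT, PEG 20000, 1 µM [γ-33P]-ATP. Run 80 min at 30 °C, stopped with H3PO4, and 33P incorporation counted.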

Experiment [5] addresses Platelet-derived growth factor receptor beta (Homo sapiens, UniProt P09619). In words: Inhibition of PDGFRbeta by microplate scintillation counting. An outline of the steps: as §1
The target in experiment [6] is Vascular endothelial growth factor receptor 3 (Homo sapiens, UniProt P35916). Kind of experiment: Inhibition of VEGFR3 by microplate scintillation counting. The method in brief: as §2
In experiment [7] the target is T2, Epidermal growth factor receptor. Kind of experiment: Inhibition of EGFR in human HCT116 cells by cellular phosphorylation assay.
For experiment [8], the target named is T3, Angiopoietin-1 receptor. Kind of experiment: Inhibition of TIE2 in human HCT116 cells by cellular phosphorylation assay. It is filed as cell-based, HCT-116. The method in brief:
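TIE2 autophosphorylation in cells expressing the receptor. Compound was applied, cells were stimulated, then lysed with phosphoprotein levels preserved. Phosphorylation was quantified by sandwich ELISA with a receptor-specific capture antibody and anti-phosphotyrosine antibody, relative to the stimulated high control.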

A word on the IC50: it is the concentration at which inhibition is half-maximal. Lower therefore signals inhibition by little substance. By EC50 is commonly meant the concentration at which the effect is half-maximal. Read a high EC50 as a less potent agent.

Vascular endothelial growth factor receptor 3, sequence (P35916 whole entry): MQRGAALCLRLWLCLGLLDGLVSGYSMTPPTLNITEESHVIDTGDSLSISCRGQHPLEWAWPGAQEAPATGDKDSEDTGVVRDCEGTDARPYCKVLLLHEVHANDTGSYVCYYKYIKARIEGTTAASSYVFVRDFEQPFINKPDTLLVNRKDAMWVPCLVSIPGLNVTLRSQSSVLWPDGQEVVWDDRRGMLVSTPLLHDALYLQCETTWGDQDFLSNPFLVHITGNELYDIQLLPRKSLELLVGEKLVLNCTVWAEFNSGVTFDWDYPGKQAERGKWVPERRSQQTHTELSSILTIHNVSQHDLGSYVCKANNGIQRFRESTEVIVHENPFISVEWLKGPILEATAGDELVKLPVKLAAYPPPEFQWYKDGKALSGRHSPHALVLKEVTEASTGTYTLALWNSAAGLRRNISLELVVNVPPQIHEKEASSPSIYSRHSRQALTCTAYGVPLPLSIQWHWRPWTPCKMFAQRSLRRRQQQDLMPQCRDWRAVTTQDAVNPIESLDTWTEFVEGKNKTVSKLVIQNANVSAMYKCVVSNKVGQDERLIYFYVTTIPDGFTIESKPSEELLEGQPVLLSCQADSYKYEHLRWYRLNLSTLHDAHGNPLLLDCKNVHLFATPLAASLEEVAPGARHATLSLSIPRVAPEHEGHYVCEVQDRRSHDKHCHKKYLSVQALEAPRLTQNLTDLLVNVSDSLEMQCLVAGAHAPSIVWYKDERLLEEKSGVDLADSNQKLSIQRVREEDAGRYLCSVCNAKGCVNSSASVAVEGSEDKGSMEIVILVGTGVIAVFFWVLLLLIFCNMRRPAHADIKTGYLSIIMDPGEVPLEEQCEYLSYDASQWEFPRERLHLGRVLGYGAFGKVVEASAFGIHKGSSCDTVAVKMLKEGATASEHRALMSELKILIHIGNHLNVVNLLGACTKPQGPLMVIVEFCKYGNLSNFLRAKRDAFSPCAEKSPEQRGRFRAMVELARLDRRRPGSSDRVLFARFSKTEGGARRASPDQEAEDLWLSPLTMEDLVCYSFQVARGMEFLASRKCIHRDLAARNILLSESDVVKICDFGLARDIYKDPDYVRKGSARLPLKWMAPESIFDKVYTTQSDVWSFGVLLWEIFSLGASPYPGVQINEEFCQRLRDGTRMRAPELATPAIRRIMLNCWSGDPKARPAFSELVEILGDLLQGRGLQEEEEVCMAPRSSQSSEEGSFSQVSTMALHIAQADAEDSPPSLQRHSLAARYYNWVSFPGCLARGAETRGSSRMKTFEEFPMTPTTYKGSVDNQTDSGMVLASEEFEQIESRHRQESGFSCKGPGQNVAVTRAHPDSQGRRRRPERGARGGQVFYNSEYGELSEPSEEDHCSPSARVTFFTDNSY
Platelet-derived growth factor receptor beta, sequence (P09619 whole entry): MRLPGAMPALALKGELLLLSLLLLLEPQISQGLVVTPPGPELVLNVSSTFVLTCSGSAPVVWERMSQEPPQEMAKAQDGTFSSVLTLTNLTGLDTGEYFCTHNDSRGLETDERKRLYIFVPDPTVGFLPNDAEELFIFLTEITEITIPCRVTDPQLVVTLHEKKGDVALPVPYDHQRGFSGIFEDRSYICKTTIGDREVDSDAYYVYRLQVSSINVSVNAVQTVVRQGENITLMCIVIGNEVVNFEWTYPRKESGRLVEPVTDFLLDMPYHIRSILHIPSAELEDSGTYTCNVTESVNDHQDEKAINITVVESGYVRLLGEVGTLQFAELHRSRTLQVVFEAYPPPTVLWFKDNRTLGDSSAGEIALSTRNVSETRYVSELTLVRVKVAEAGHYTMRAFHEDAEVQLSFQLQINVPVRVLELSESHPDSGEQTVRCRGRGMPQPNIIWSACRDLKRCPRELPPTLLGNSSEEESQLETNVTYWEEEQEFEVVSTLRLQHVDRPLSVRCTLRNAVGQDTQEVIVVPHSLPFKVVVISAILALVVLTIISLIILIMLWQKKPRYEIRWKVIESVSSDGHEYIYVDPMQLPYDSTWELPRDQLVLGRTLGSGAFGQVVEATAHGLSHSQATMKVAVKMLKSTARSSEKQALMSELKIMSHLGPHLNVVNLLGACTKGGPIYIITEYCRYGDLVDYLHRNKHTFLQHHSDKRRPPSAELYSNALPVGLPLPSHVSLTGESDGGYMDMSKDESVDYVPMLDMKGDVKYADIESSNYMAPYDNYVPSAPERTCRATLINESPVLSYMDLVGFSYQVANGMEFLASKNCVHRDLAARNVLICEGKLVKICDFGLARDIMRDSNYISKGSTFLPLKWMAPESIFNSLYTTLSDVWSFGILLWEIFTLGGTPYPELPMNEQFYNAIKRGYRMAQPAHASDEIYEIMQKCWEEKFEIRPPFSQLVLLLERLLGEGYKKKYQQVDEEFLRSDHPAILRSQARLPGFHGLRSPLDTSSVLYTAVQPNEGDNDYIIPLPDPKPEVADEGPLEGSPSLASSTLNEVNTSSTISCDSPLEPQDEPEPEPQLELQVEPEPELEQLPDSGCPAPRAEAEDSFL
T3 sequence (Q02763 whole entry): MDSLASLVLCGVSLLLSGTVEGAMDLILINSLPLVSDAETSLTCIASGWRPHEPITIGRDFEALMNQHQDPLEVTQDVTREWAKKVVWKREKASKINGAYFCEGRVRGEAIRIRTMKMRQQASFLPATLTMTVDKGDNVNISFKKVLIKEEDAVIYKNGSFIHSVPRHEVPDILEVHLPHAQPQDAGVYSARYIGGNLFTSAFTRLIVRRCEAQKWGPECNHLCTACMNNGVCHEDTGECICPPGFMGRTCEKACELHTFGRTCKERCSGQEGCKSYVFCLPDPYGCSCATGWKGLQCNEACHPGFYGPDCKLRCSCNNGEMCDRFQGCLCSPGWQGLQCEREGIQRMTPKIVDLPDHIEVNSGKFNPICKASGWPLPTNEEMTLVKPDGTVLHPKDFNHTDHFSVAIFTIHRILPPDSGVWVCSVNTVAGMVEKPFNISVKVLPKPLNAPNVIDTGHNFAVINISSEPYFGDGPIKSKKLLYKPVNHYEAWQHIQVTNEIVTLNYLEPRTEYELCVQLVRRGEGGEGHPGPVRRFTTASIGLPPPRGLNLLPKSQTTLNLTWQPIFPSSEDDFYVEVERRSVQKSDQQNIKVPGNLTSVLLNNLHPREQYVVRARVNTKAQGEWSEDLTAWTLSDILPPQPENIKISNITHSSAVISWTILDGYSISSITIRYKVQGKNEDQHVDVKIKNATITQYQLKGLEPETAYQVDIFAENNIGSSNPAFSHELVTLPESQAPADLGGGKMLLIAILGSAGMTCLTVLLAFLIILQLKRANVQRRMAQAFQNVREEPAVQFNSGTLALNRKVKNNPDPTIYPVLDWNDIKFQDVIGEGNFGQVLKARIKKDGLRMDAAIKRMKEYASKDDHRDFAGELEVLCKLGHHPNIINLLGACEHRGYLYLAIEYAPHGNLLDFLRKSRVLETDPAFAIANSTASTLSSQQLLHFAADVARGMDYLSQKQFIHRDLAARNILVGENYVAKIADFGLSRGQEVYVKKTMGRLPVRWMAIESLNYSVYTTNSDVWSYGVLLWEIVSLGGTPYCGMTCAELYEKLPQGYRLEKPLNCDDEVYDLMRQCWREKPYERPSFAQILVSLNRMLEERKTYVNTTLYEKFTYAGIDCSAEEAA
Vascular endothelial growth factor receptor 2, sequence (P35968 whole entry): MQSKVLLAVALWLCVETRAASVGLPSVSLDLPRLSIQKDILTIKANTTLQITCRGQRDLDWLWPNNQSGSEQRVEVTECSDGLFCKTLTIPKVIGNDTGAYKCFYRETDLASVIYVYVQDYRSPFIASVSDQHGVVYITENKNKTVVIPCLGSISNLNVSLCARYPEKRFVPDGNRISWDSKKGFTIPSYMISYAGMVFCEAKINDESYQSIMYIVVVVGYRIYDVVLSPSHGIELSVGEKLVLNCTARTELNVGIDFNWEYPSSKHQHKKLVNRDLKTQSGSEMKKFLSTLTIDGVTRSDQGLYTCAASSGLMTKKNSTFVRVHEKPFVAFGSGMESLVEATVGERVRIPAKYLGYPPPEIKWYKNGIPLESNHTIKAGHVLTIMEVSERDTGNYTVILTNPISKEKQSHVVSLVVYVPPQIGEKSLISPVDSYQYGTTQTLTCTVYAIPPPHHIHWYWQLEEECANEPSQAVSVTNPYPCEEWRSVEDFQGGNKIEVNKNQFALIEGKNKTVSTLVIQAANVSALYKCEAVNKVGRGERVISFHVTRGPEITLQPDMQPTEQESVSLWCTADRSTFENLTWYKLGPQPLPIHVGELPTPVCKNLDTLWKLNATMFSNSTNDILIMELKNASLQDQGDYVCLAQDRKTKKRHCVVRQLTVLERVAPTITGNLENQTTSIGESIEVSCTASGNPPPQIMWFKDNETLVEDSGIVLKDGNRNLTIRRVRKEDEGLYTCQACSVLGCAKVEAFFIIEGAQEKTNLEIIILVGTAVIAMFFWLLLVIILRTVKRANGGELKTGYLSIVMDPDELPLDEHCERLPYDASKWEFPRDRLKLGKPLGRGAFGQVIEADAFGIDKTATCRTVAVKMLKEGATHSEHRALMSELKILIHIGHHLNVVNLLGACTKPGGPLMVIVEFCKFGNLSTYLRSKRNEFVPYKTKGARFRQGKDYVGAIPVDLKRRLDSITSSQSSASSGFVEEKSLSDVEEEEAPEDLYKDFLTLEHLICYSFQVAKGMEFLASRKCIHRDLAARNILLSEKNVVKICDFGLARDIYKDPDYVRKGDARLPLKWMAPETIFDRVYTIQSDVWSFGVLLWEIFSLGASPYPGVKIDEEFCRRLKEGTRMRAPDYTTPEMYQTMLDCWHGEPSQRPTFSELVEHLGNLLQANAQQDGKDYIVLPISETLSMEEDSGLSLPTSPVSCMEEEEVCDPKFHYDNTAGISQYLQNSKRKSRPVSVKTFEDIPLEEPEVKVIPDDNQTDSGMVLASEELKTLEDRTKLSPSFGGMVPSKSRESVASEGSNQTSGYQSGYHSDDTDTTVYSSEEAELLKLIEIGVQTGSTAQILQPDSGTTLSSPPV

Regarding `COc1cc2c(Nc3ccc(-c4nc5ccccc5s4)cc3O)ncnc2cc1OCCCN1CCN(C)CC1`, the IC50 against Aurora kinase A was found to be 230 nM; on Aurora kinase B, 270 nM; in experiment [1] it was 350 nM; in experiment [2] it was 280 nM; on Angiopoietin-1 receptor [3], 230 nM; in experiment [4], 3600 nM. Further, the IC50 in experiment [5] is more than 10000 nM; in experiment [6], 4500 nM.

With `COc1cc2c(Nc3ccc(-c4nc5ccc(F)cc5s4)cc3)ncnc2cc1OCCCN1CCN(C)CC1`, the IC50 at Aurora kinase A turned out to be 26 nM; on Aurora kinase B, 41 nM; in [1], 730 nM; in experiment [2] it was 335 nM; at Angiopoietin-1 receptor [3] it was 235 nM; in experiment [4] it was 6950 nM. Moreover, the values for the IC50 in experiment [5] and in [6] were 3400 nM and 865 nM, respectively. The EC50 (in [7]; at Angiopoietin-1 receptor [8]) was more than 10000 nM each time.

`COc1ccc2nc(-c3ccc(Nc4ncnc5cc(OCCCN6CCN(C)CC6)c(OC)cc45)cc3)sc2c1`: the IC50 stood at 62 nM against Aurora kinase A; 48 nM at Aurora kinase B; 200 nM in experiment [1]; 690 nM in [2]; 390 nM on Angiopoietin-1 receptor [3]; 130 nM in [4]. Further, the results for the IC50 in experiment [5] and in experiment [6] were more than 10000 nM and 1900 nM, respectively.

Turning to `COc1cc2c(Nc3ccc(-c4nc5ccccc5s4)c(Cl)c3)ncnc2cc1OCCCN1CCN(C)CC1`, the IC50 against Aurora kinase A was 27 nM; on Aurora kinase B, 78 nM; in [2], 120 nM; against Angiopoietin-1 receptor [3] it was 37 nM; in [4], 38 nM; in [5], 3600 nM. In experiment [6], this compound gave an IC50 of 470 nM. For the same compound, a half-maximal effect on Angiopoietin-1 receptor [8] (EC50) was put at 10000 nM.

As for `COc1cc2ncnc(Nc3ccc(-c4nc5ccccc5s4)cc3O)c2cc1OCCCN1CCN(C)CC1`, the 50% inhibitory concentration (IC50) on Aurora kinase A is 800 nM; against Aurora kinase B it was 800 nM; in experiment [1], 230 nM; against Angiopoietin-1 receptor [3], 880 nM; in experiment [4] it was 2300 nM; in experiment [5], more than 10000 nM.

As to `COc1cc2c(Nc3ccc(-c4nc5ccccc5s4)cc3C)ncnc2cc1OCCCN1CCN(C)CC1`, the IC50 against Aurora kinase A amounted to 340 nM; against Aurora kinase B, 440 nM; on Angiopoietin-1 receptor [3], 38 nM; in [4], 490 nM; in experiment [5] it was 6700 nM; in experiment [6], 340 nM.

Turning to `COc1cc2ncnc(Nc3ccc(-c4nc5ccccc5s4)c(Cl)c3)c2cc1OCCCN1CCN(C)CC1`, the IC50 at Aurora kinase A worked out at 690 nM; on Aurora kinase B it was 4800 nM; in experiment [1] it was 44 nM; on Angiopoietin-1 receptor [3], 510 nM; in experiment [4], 180 nM; in experiment [5], 7700 nM.

`COc1cc2ncnc(Nc3ccc(-c4nc5ccccc5s4)c(F)c3)c2cc1OCCCN1CCN(C)CC1`: the IC50 against Aurora kinase A was 200 nM; at Aurora kinase B it was 670 nM; in [1], 2300 nM; on Angiopoietin-1 receptor [3], 3100 nM; in experiment [4], more than 10000 nM; in experiment [5], 8700 nM.

As to `COc1cc2ncnc(Nc3ccc(-c4nc5ccccc5s4)cc3C)c2cc1OCCCN1CCN(C)CC1`, the IC50 against Aurora kinase A was 9400 nM; at Aurora kinase B, more than 10000 nM; in experiment [1] it was 1400 nM; on Angiopoietin-1 receptor [3] it was 350 nM; in experiment [4] it was 5900 nM; in [5] it was more than 10000 nM.

In the case of `COc1cc2c(Nc3ccc(-c4nc5ccccc5s4)cc3)ncnc2cc1OCCCN1CCN(C)CC1`, the IC50 against Aurora kinase A came out at 14 nM; against Aurora kinase B, 60 nM; in experiment [1], 46 nM; in [2], 12 nM; on Angiopoietin-1 receptor [3] it was 54 nM; in experiment [4] it was 100 nM. Moreover, the results for the IC50 in experiment [5] and in experiment [6] were 1400 nM and 69 nM, respectively.

Regarding `COc1cc2c(Nc3ccc(-c4nc5ccc(Cl)cc5s4)cc3F)ncnc2cc1OCCCN1CCN(C)CC1`, the IC50 against Aurora kinase A is 85 nM; against Aurora kinase B, 90 nM; in experiment [1] it was 6200 nM; in experiment [2], 2250 nM; at Angiopoietin-1 receptor [3], 615 nM; in [4] it was more than 10000 nM. The IC50 in experiment [5] came to 9200 nM; in experiment [6] it was 3000 nM.

For the compound `COc1cc2ncnc(Nc3ccc(-c4nc5ccccc5s4)cc3O)c2cc1OC`, the IC50 against Aurora kinase A is more than 10000 nM; on Aurora kinase B it was 4200 nM; in experiment [1], 2200 nM; in [2], 6900 nM.

Take `COc1cc(-c2nc3ccccc3s2)ccc1Nc1ncnc2cc(OC)c(OCCCN3CCN(C)CC3)cc12`: the IC50 is 1300 nM at Aurora kinase A; 1900 nM at Aurora kinase B; more than 10000 nM in experiment [1]; 6100 nM against Angiopoietin-1 receptor [3]; more than 10000 nM in experiment [4]; more than 10000 nM in experiment [5].

Take `COc1cc2c(N(C)c3ccc(-c4nc5ccccc5s4)c(OC)c3)ncnc2cc1OCCCN1CCN(C)CC1`: the IC50 against Aurora kinase A is 3300 nM; on Aurora kinase B, 8000 nM; in experiment [2], more than 10000 nM; against Angiopoietin-1 receptor [3], more than 10000 nM; in [5], more than 10000 nM; in experiment [6], more than 10000 nM.

Take `COc1cc2ncnc(Nc3ccc(-c4nc5ccccc5s4)c(O)c3)c2cc1OCCCN1CCN(C)CC1`: the IC50 is 300 nM against Aurora kinase A; 640 nM against Aurora kinase B; 3300 nM in [1]; 5300 nM on Angiopoietin-1 receptor [3]; more than 10000 nM in experiment [4]; 10000 nM in [5].

Take `COc1cc2ncnc(Nc3ccc(-c4nc5ccccc5s4)c(OC)c3)c2cc1OCCCN1CCN(C)CC1`: the IC50 at Aurora kinase A was 1600 nM; on Aurora kinase B, more than 10000 nM; in experiment [1] it was 15 nM; against Angiopoietin-1 receptor [3], 1400 nM; in experiment [4], 47 nM; in experiment [5] it was 3800 nM.

As for `COc1cc(-c2nc3ccccc3s2)ccc1Nc1ncnc2cc(OC)c(OC)cc12`, the IC50 was more than 10000 nM against Aurora kinase A, more than 10000 nM at Aurora kinase B, 63 nM in experiment [1] and more than 10000 nM in [2].

Turning to `COc1cc2c(Nc3ccc(-c4nc5ccccc5s4)cc3OC(F)(F)F)ncnc2cc1OCCCN1CCN(C)CC1`, the IC50 at Aurora kinase A is 290 nM; on Aurora kinase B, 520 nM; in [1], more than 10000 nM; in experiment [2] it was more than 10000 nM; against Angiopoietin-1 receptor [3], 590 nM; in [4] it was more than 10000 nM. Moreover, the results for the IC50 in experiment [5] and in experiment [6] were 9100 nM and more than 10000 nM, respectively.

As for `COc1cc2c(Nc3ccc(-c4nc5ccccc5s4)c(C)c3)ncnc2cc1OCCCN1CCN(C)CC1`, the IC50 against Aurora kinase A amounted to 230 nM; on Aurora kinase B, 260 nM; in [2], 350 nM; at Angiopoietin-1 receptor [3], 68 nM; in experiment [5] it was 7900 nM; in [6], 1500 nM.

With `COc1cc2c(Nc3ccc(-c4nc5ccc(Cl)cc5s4)cc3)ncnc2cc1OCCCN1CCN(C)CC1`, the IC50 is 54 nM at Aurora kinase A; 64 nM against Aurora kinase B; 260 nM in experiment [1]; 2500 nM in experiment [2]; 410 nM against Angiopoietin-1 receptor [3]; 2300 nM in [4]. Besides, the IC50 in experiment [5] is 8000 nM; in [6], 9300 nM.

With `COc1cc2ncnc(Nc3ccc(-c4nc5cc(Cl)ccc5s4)cc3)c2cc1OCCCN1CCN(C)CC1`, the half-maximal inhibitory concentration (IC50) at Aurora kinase A was 400 nM; at Aurora kinase B, 500 nM; in experiment [1] it was more than 10000 nM; at Angiopoietin-1 receptor [3], 4000 nM; in [4], more than 10000 nM; in [5] it was 9900 nM.

For `COc1cc2ncnc(Nc3ccc(-c4nc5cc(C(F)(F)F)ccc5s4)cc3)c2cc1OCCCN1CCN(C)CC1`, the IC50 is 1200 nM against Aurora kinase A; 2100 nM against Aurora kinase B; more than 10000 nM in [1]; more than 10000 nM at Angiopoietin-1 receptor [3]; more than 10000 nM in experiment [4]; more than 10000 nM in experiment [5].

With `COc1cc2ncnc(Nc3ccc(-c4nc5ccccc5s4)cc3F)c2cc1OCCCN1CCN(C)CC1`, the IC50 against Aurora kinase A was 390 nM; against Aurora kinase B it was 410 nM; in [1] it was 4500 nM; against Angiopoietin-1 receptor [3] it was 360 nM; in experiment [4] it was more than 10000 nM; in experiment [5], 10000 nM.

With `COc1cc2ncnc(Nc3ccc(-c4nc5ccccc5s4)cc3)c2cc1OCCCN1CCN(C)CC1`, the IC50 stood at 110 nM at Aurora kinase A, 510 nM against Aurora kinase B, 2200 nM in [4] and 3800 nM in experiment [5].

Turning to `COc1cc2ncnc(Nc3ccc(-c4nc5ccccc5s4)cc3)c2cc1OC`, the IC50 in experiment [2] was 6300 nM.

These data come from ChEMBL document CHEMBL1152560, “Substituted 2-arylbenzothiazoles as kinase inhibitors: hit-to-lead optimization” (Bioorg Med Chem, 2009).
